Measured values from ChEMBL document CHEMBL1122917, “Vinblastin-23-oyl amino acid derivatives: chemistry, physicochemical data, toxicity, and antitumor activities against P388 and L1210 leukemias” (J Med Chem, 1985).

What was measured:
Assay type in all cases: functional
[1] = system: Mus musculus; experiment: Percent increase in life span at dose 15 mg/kg/day in 10 mice implanted with P388 leukemia cell line
Outline: (§1)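 Female DBA2 mice inoculated iv on day 0 with 10^4 P388 cells; single iv treatment on day 1 with drug as sulfate salt in physiological saline. Survival followed; %ILS from all deaths and survivors as (T/C × 100) − 100, maximal MST 30 days; survivors counted on days 30 and 60. Most experiments confirmed three times.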

[2] = system: Mus musculus; experiment: Number of survivors on 60th day at dose 10 mg/kg/day in 10 mice implanted with P388 leukemia cell line
[3] = system: Mus musculus; experiment: Percent increase in life span of DBA2 mice after inoculation with L1210 leukemia intravenously at a dose of 12.5 mg/kg per day; settings: route intravenous
Outline: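 Female DBA2 mice inoculated iv on day 0 with 10^4 L1210 cells; drugs given iv as sulfate salts in physiological saline, mostly once on day 1. %ILS from all deaths and survivors as (T/C × 100) − 100; survivors scored on days 30 and 60.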

[4] = system: Mus musculus; experiment: Number of survivors on 30th day at dose 15 mg/kg/day in 10 mice implanted with P388 leukemia cell line
[5] = system: Mus musculus; experiment: Number of survivors on 60th day at dose 5 mg/kg/day in 10 mice implanted with P388 leukemia cell line
[6] = system: Mus musculus; experiment: Number of survivors on 60th day at dose 15 mg/kg/day in 10 mice implanted with P388 leukemia cell line
[7] = system: Mus musculus; experiment: Percent increase in life span at dose 12.5 mg/kg/day in 10 mice implanted with P388 leukemia cell line; outline: as §1
[8] = system: Mus musculus; experiment: Number of survivors of DBA2 mice on 60th day after inoculation with L1210 leukemia cell line intravenously at a dose of 12.5 mg/kg/day; 0/10; settings: route intravenous
[9] = system: Mus musculus; experiment: Number of survivors on 30th day at dose 25 mg/kg/day in 10 mice implanted with P388 leukemia cell line
[10] = system: Mus musculus; experiment: Number of survivors of DBA2 mice on 30th day after inoculation with L1210 leukemia cell line intravenously at a dose of 12.5 mg/kg/day; 0/10; settings: route intravenous
[11] = system: Mus musculus; experiment: Number of survivors on 60th day at dose 25 mg/kg/day in 10 mice implanted with P388 leukemia cell line
[12] = system: Mus musculus; experiment: Number of survivors on 60th day at dose 12.5 mg/kg/day in 10 mice implanted with P388 leukemia cell line
[13] = system: Mus musculus; experiment: Percent increase in life span at dose 25 mg/kg/day in 10 mice implanted with P388 leukemia cell line
[14] = system: Mus musculus; experiment: Number of survivors on 30th day at dose 5 mg/kg/day in 10 mice implanted with P388 leukemia cell line
[15] = system: Mus musculus; experiment: Percent increase in life span at dose 5 mg/kg/day in 10 mice implanted with P388 leukemia cell line; outline: as §1
[16] = system: Mus musculus; experiment: Number of survivors on 30th day at dose 10 mg/kg/day in 10 mice implanted with P388 leukemia cell line
[17] = system: Mus musculus; experiment: Percent increase in life span at dose 10 mg/kg/day in 10 mice implanted with P388 leukemia cell line; outline: as §1
[18] = system: Mus musculus; experiment: Number of survivors on 30th day at dose 12.5 mg/kg/day in 10 mice implanted with P388 leukemia cell line
[19] = system: Mus musculus; experiment: Number of survivors on 60th day at dose 60 mg/kg/day in 10 mice implanted with P388 leukemia cell line; 0/10; outline: as §1
[20] = system: Mus musculus; experiment: Percent increase in life span at dose 80 mg/kg/day in 10 mice implanted with P388 leukemia cell line; outline: as §1
[21] = system: Mus musculus; experiment: Number of survivors on 30th day at dose 40 mg/kg/day in 10 mice implanted with P388 leukemia cell line; 0/10
[22] = system: Mus musculus; experiment: Percent increase in life span at dose 60 mg/kg/day in 10 mice implanted with P388 leukemia cell line; outline: as §1
[23] = system: Mus musculus; experiment: Number of survivors on 60th day at dose 80 mg/kg/day in 8 mice implanted with P388 leukemia cell line; 0/8
[24] = system: Mus musculus; experiment: Number of survivors on 60th day at dose 40 mg/kg/day in 10 mice implanted with P388 leukemia cell line; 0/10
[25] = system: Mus musculus; experiment: Percent increase in life span at dose 40 mg/kg/day in 10 mice implanted with P388 leukemia cell line; outline: as §1
[26] = system: Mus musculus; experiment: Number of survivors on 30th day at dose 60 mg/kg/day in 10 mice implanted with P388 leukemia cell line; 0/10
[27] = system: Mus musculus; experiment: Number of survivors on 30th day at dose 80 mg/kg/day in 8 mice implanted with P388 leukemia cell line; 0/8
[28] = system: Mus musculus; experiment: Number of survivors on 60th day at dose 5 mg/kg/day in 10 mice implanted with P388 leukemia cell line; 0/10
[29] = system: Mus musculus; experiment: Percent increase in life span at dose 20 mg/kg/day in 10 mice implanted with P388 leukemia cell line; outline: as §1
[30] = system: Mus musculus; experiment: Percent increase in life span at dose 30 mg/kg/day in 10 mice implanted with P388 leukemia cell line; outline: as §1
[31] = system: Mus musculus; experiment: Number of survivors on 30th day at dose 30 mg/kg/day in 10 mice implanted with P388 leukemia cell line; 0/10
[32] = system: Mus musculus; experiment: Number of survivors on 30th day at dose 50 mg/kg/day in 10 mice implanted with P388 leukemia cell line; 0/10
[33] = system: Mus musculus; experiment: Number of survivors on 60th day at dose 30 mg/kg/day in 10 mice implanted with P388 leukemia cell line; 0/10
[34] = system: Mus musculus; experiment: Number of survivors on 30th day at dose 20 mg/kg/day in 10 mice implanted with P388 leukemia cell line; 0/10
[35] = system: Mus musculus; experiment: Number of survivors on 60th day at dose 50 mg/kg/day in 10 mice implanted with P388 leukemia cell line; 0/10
[36] = system: Mus musculus; experiment: Number of survivors on 30th day at dose 15 mg/kg/day in 10 mice implanted with P388 leukemia cell line; 0/10
[37] = system: Mus musculus; experiment: Percent increase in life span at dose 50 mg/kg/day in 10 mice implanted with P388 leukemia cell line; outline: as §1
[38] = system: Mus musculus; experiment: Number of survivors on 60th day at dose 15 mg/kg/day in 10 mice implanted with P388 leukemia cell line; 0/10
[39] = system: Mus musculus; experiment: Number of survivors on 30th day at dose 5 mg/kg/day in 10 mice implanted with P388 leukemia cell line; 0/10
[40] = system: Mus musculus; experiment: Number of survivors on 60th day at dose 20 mg/kg/day in 10 mice implanted with P388 leukemia cell line; 0/10

CCOC(=O)[C@H](C)NC(=O)[C@@]1(O)[C@H](O)[C@]2(CC)C=CCN3CC[C@@]4(c5cc([C@@]6(C(=O)OC)C[C@H]7C[N@](CCc8c6[nH]c6ccccc86)C[C@](O)(CC)C7)c(OC)cc5N(C)[C@@]14C)[C@@H]32
ILS at 15 mg/kg/day [1]: 39% | Survivors [2]: 2 | ILS at 12.5 mg/kg/day [3]: 50% | Survivors [4]: 0 | Survivors [5]: 0 | Survivors [6]: 0 | ILS at 12.5 mg/kg/day [7]: 46% | Survivors [8]: 0 | Survivors [9]: 2 | Survivors [10]: 0 | Survivors [11]: 1 | Survivors [12]: 1 | ILS at 25 mg/kg/day [13]: 63.8% | Survivors [14]: 0 | ILS at 5 mg/kg/day [15]: 27.6% | Survivors [16]: 2 | ILS at 10 mg/kg/day [17]: 36.8% | Survivors [18]: 1

CCCCCCCCOC(=O)[C@H](CC(C)C)NC(=O)[C@@]1(O)[C@H](O)[C@]2(CC)C=CCN3CC[C@@]4(c5cc([C@@]6(C(=O)OC)C[C@H]7C[N@](CCc8c6[nH]c6ccccc86)C[C@](O)(CC)C7)c(OC)cc5N(C)[C@@]14C)[C@@H]32
Survivors [19]: 0 | ILS at 80 mg/kg/day [20]: 9.5% | Survivors [21]: 0 | ILS at 60 mg/kg/day [22]: 7.8% | Survivors [23]: 0 | Survivors [24]: 0 | ILS at 40 mg/kg/day [25]: -0.9% | Survivors [26]: 0 | Survivors [27]: 0

CC[C@]1(O)C[C@@H]2C[N@](CCc3c([nH]c4ccccc34)[C@@](C(=O)OC)(c3cc4c(cc3OC)N(C)[C@@]3(C)[C@@](O)(C(=O)N[C@@H](CC(C)C)C(N)=O)[C@H](O)[C@]5(CC)C=CCN6CC[C@]43[C@@H]65)C2)C1
ILS at 15 mg/kg/day [1]: 8.7% | Survivors [28]: 0 | ILS at 20 mg/kg/day [29]: 1.7% | Survivors [21]: 0 | ILS at 30 mg/kg/day [30]: 1.7% | Survivors [31]: 0 | Survivors [32]: 0 | Survivors [33]: 0 | Survivors [34]: 0 | Survivors [35]: 0 | Survivors [36]: 0 | ILS at 5 mg/kg/day [15]: 1.7% | ILS at 50 mg/kg/day [37]: 15.5% | Survivors [24]: 0 | ILS at 40 mg/kg/day [25]: 19% | Survivors [38]: 0 | Survivors [39]: 0 | Survivors [40]: 0
